Test results: ChEMBL document CHEMBL1150426, “New C5-alkylated indolobenzazepinones acting as inhibitors of tubulin polymerization: cytotoxic and antitumor activities” (J Med Chem, 2008)

Assays:
KB = assay: Cytotoxicity against human KB cells after 72 hrs; assay type: functional, cell-based
How it was run: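 KB cells in EMEM (4.5 g/L glucose, 10% FCS, 1% glutamine) seeded 5 × 10³/well, dosed after 24 h with compound in DMSO (<0.1%). 72 h exposure, then resazurin 2 h; fluorescence ex 560/em 590 nm. IC50 = 50% fluorescence decrease versus untreated; triplicate.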

[1] = Inhibition of sheep brain tubulin polymerization; parameters: species or system Ovis aries
How it was run: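 Sheep brain tubulin (about 2–3 mg/mL), purified by two assembly–disassembly cycles, in 0.1 M MES, 0.5 mM MgCl₂, 1 mM EGTA, 1 mM GTP, pH 6.6. Assembly followed by turbidity at 350 nm, 37 °C.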

Row | IC50 [1] [nM] | Structure (SMILES) | IC50 (KB) [nM]
1 |  | O=C1NCc2ccccc2-c2c1[nH]c1ccccc21 | 550
2 | 3600 | CCC1NC(=O)c2[nH]c3ccc(F)cc3c2-c2ccccc21 (racemic) | 500
3 |  | C[C@H]1NC(=O)c2[nH]c3ccccc3c2-c2ccccc21 | 340
4 | 1900 | C[C@@H]1NC(=O)c2[nH]c3ccccc3c2-c2ccccc21 | 80
5 |  | CC1NC(=O)c2c(c3ccccc3n2C)-c2ccccc21 (racemic) | 7000
6 |  | CC1NCc2[nH]c3ccccc3c2-c2ccccc21 (racemic) | 12000
7 | 1700 | CC(C)C1NC(=O)c2[nH]c3ccccc3c2-c2ccccc21 (racemic) | 280
8 |  | CC1NC(=S)c2[nH]c3ccccc3c2-c2ccccc21 (racemic) | 360
9 |  | CC1NC(=O)c2[nH]c3ccccc3c2-c2ccccc21 (racemic) | 280
